What was measured:
[1] = target: RyRs; details: read-out: affinity between OpiCa1 and RyRs; cited from earlier work
[2] = tested on: ICR mice; test: Blood biochemical examinations; format: in vivo; details: i.v. 5 mg/kg OpiCa1 equivalent, 12 h, n = 6
Procedure, shortened: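 Blood was drawn from the inner canthus into anticoagulant tubes 12 h after dosing and assayed for ALT, AST, CK, CK-MB, LDH, creatinine and uric acid. Data are mean ± SD; two-group comparisons used two-tailed Mann-Whitney tests.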

[3] = tested on: cardiac tissue; test: Cardiac immunohistochemistry with OpiCa1 polyclonal antibody; format: in vivo; details: mice, 12 h, self-prepared OpiCa1 polyclonal antibody, n = 6; in words
[4] = tested on: ICR mice; test: H&E staining pathological examination of heart; format: in vivo; details: 12 h after intravenous injection, n = 6
Procedure, shortened: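 Twelve hours after intravenous dosing (test compound at 5 mg/kg peptide equivalent, free peptide, empty carrier or control; n = 6), heart tissue was fixed in 4 % paraformaldehyde. It then underwent routine hematoxylin-eosin staining for histopathological examination.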

[5] = tested on: H9C2 cells; test: Flow cytometry, Annexin V-FITC / propidium iodide apoptosis; format: cell-based, rat; details: 100 μM OpiCa1, 12 h, Annexin V-FITC/PI flow cytometry
[6] = Plasma OpiCa1 concentration in vivo by ELISA; details: mice, injection of free OpiCa1 5 mg/kg
[7] = tested on: SR Ca^2+ overload related tachyarrhythmias in CPVT; details: cited from earlier work

Row | Substance | Kd [1] [nM] | cardiac function (CK, CK-MB, and LDH) [2] | liver function (ALT and AST) [2] | renal function (Crea and UA) [2] | distribution in cardiac tissue by immunohistochemistry [3] | pathological examination of heart (H&E) [4] | proportion of apoptotic cells [5] | time to complete disappearance from plasma [6] [h] | antagonism of SR Ca^2+ overload related tachyarrhythmias [7]
1 | Opicalcin1 [OpiCa1] | ~0.3 | no significant differences | no significant differences | no significant differences | significantly distributed in cardiac tissue | clear myocardial fibers and stripes | about 1.5% | ≤ 48 | –
2 | Imperacalcin | – | – | – | – | – | – | – | – | can antagonize SR Ca^2+ overload related tachyarrhythmias such as PVCs and non-sustained BVTs in CPVT

— paper PMC10682124 (Materials Today Bio, 2023)
